Screens as filed in PubChem.
hERG rescue – hERG (human) protection from proarrhythmic block; CHO-hERG, FluxOR thallium flux, dofetilide IC70 present; Q12809; activation (rescue from dofetilide block), less the hit threshold, % at 10 µM; AID 1511; hit rate 0.51% among 310,000;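 active = activation above the mean of controls blocked by dofetilide plus 5 SD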;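 note: thallium influx through hERG after potassium depolarization seen as dye fluorescence rise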
KCNQ1 pot – potentiators or activators of human KCNQ1 potassium channel | P51787 | CHO-K1 KCNQ1, thallium flux FluxOR fluorescence; stronger effect = higher value | B-score at 10 µM | hit rate 0.35% among 310,000 | AID 2648;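 active = fluorescence ratio B-score, a plate-corrected score, at least three library SD, with initial intensity B-score within 5 SD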
Target sequence (P51787 whole entry, looked up): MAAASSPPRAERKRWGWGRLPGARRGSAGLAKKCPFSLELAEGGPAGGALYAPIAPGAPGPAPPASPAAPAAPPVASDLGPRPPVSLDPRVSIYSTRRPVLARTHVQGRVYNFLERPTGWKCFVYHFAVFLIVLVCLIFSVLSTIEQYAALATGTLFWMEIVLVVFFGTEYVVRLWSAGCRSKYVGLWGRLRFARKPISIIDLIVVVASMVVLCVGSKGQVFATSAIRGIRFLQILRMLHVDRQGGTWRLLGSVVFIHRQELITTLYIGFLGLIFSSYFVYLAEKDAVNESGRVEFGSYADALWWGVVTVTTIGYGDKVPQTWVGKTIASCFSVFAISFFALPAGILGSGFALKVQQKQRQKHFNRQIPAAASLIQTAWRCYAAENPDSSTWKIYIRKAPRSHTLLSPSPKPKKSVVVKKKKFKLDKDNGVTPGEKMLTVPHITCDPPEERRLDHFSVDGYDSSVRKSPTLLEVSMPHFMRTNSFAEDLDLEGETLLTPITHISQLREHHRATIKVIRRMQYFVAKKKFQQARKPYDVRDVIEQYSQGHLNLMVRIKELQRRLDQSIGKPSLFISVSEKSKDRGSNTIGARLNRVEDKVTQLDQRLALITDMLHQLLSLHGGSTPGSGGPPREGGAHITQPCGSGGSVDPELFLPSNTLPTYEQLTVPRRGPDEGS
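Material: CHO-K1 cells stably expressing KCNQ1. Medium: assay buffer for compound exposure, DMSO matched across wells. Reagent: K+/Tl+ depolarizing stimulus. Compound dosing: single-concentration screen. Times: 37 °C overnight plating, 90-min dark dye load, 20-min compound pretreatment. Technique: FluxOR Tl+ flux fluorescence.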
KCC2 mod – modulators of human KCC2 chloride dependent transport; KCC2 cells, thallium flux FluoZin-2 fluorescence; hit rate 2.2% among 190,000; Q9H2X9; B-score of Tl+ flux slope (higher = more flux/activation; lower = inhibition) at 10 µM;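 active = thallium flux slope and its plate-corrected score both differing from the plate sample mean at a set confidence after two filtering rounds, in either direction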;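 note: slope of fluorescence scaled to starting intensity during 10 to 20 s after thallium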
KCNK3 inh – human KCNK3 channel inhibition, primary screen; B-score at 10 µM; O14649; CHO-KCNK3 thallium flux, FluxOR fluorescence; stronger effect = lower value; hit rate 0.84% among 340,000;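 active = B-score under library mean minus 4 SD, starting fluorescence ratio at most library mean plus 5 SD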;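 note: more negative B-score means stronger inhibition of thallium flux through KCNK3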
KCNQ1 block – blocks the human KCNQ1 potassium channel; P51787; CHO-K1 KCNQ1, FluxOR thallium flux fluorescence; stronger effect = higher value; B-score at 10 µM; hit rate 1.3% among 310,000; AID 2642;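 active = compounds whose thallium flux B-score, printed positive for inhibition, exceeds three library SD while starting fluorescence stays within three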;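 note: channel opened by potassium depolarization with thallium stimulus after 20 min compound exposure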
KCNK9 inh – inhibitors of human KCNK9 two-pore domain potassium channel | Q9NPC2 | B-score at 10 µM | HEK293 KCNK9, FluxOR thallium flux fluorescence; stronger effect = lower value | hit rate 1.2% among 310,000;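 active = ratio B-score over 3 SD below the library mean, with starting fluorescence within 5 SD of its mean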;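 note: negative B-score means less thallium flux so channel inhibition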
KCNK9 inh conf – human KCNK9 inhibitor confirmation | hit rate 43% among 4,900 | shares compounds with KCNK9 inh | inhibition, % at 10 µM | HEK293 KCNK9 cells, FluxOR thallium flux fluorescence;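 active = thallium signal inhibited by more than 5 SD of the compound-free buffer control wells, on both duplicate plates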
Kir2-1 spec – tests whether KCNK9 modulators also affect mouse Kir2.1 | AID 492993 | inhibition, % at 10 µM | hit rate 4% among 4,900 | shares compounds with KCNK9 inh | Kir2.1 cells, FluxOR thallium flux fluorescence;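 active = thallium signal drop more than 5 SD beyond the mean of the no-compound control wells, seen in both duplicate plates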;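 note: signal is fluorescence rise after thallium addition divided by baseline fluorescence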
KCNK9 uninduced – second counter-screen for KCNK9 modulators: effect in non-induced cells | hit rate 40% among 4,900 | non-induced KCNK9-HEK293, FluxOR thallium flux | inhibition, % at 10 µM | AID 492997 | shares compounds with KCNK9 inh;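 active = thallium signal drop beyond 5 SD of the untreated control mean, on both duplicate plates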
Of the large screens only hits and unclear results are named; the others gave an inactive call (follow-up assays come after a bar, where shown); ! = not active in a repeat. An excerpt weighted towards active compounds, which were near 4.1% of everything screened.

O=C(OC1CCOC1=O)c1cc(S(=O)(=O)N2CCOCC2)c(Cl)cc1Cl (stereo not drawn)	none (no result: hERG rescue, KCNQ1 pot, KCC2 mod, KCNQ1 block, KCNK9 inh)
Fc1ccccc1OCC1CCCN(Cc2nc(CC3CC3)no2)C1 (stereo not drawn)	none | KCNK9 inh conf inactive | Kir2-1 spec inactive | KCNK9 uninduced inactive
Clc1ccccc1-c1ccc(CN2CCN(c3ccccc3)CC2)o1	none | KCNK9 inh conf inactive | Kir2-1 spec inactive | KCNK9 uninduced inactive
COc1ccc(S(=O)(=O)n2ccc(C(C)Oc3ccc(-c4ccccc4)c(F)c3)n2)cc1 (stereo not drawn)	KCNK9 inh -11.2 (no result: KCC2 mod) | KCNK9 inh conf 61.0% | Kir2-1 spec inactive | KCNK9 uninduced 39.5%
CC(C)(C)c1ccc(C(=O)NCC2CCCN2S(=O)(=O)c2ccccc2)cc1 (stereo not drawn)	none (no result: KCC2 mod) | KCNK9 inh conf inactive | Kir2-1 spec inactive | KCNK9 uninduced inactive
CC(=O)Nc1ccc(S(=O)(=O)NCC(=O)OCC(=O)N2CCCc3ccccc32)cc1	none
COc1ccc(C(=O)CSc2ccc(-c3ccc(C)cc3)nn2)cc1	none | KCNK9 inh conf inactive | Kir2-1 spec inactive | KCNK9 uninduced inactive
COc1ccc(/C(O)=C2/C(=O)C(=O)N(CCN3CCNCC3)C2c2cccc([N+](=O)[O-])c2)cc1 (stereo not drawn)	none (no result: KCC2 mod)
Cc1ccccc1NC(=O)c1cc[n+]([O-])cc1	none (no result: KCC2 mod)
COc1ccc(C(=O)Oc2ccc3ccc(=O)oc3c2)cc1	KCNK9 inh -13 (no result: KCC2 mod) | KCNK9 inh conf 64% | Kir2-1 spec inactive | KCNK9 uninduced 27%
Cc1cccc(CN2C(=O)[C@@H]3Cc4c([nH]c5ccccc45)C(C)(C)N3C2=O)c1	none (no result: KCC2 mod) | KCNK9 inh conf inactive | Kir2-1 spec inactive | KCNK9 uninduced inactive
COc1ccc(CCNC(=O)c2cc3c(=O)n(C)c4ccccc4c3n2C)c(OC)c1	none | KCNK9 inh conf inactive | Kir2-1 spec inactive | KCNK9 uninduced inactive
O=S(=O)(c1ccc(F)cc1)c1nc(-c2ccccc2)oc1N1CCOCC1	none (no result: KCC2 mod)
COc1cccc(NC(=O)c2ccc3c(c2)OCO3)c1	none (no result: KCC2 mod)
COc1ccc(/C=C/C(=O)C2CC2)cc1COc1c(C)cccc1C	KCNQ1 block 8, KCNK9 inh -11.4 | KCNK9 inh conf 48.5% | Kir2-1 spec inactive | KCNK9 uninduced inactive
C[C@@H](NC(=O)c1[nH]cnc1C(=O)Nc1nccs1)c1ccccc1	none (no result: hERG rescue, KCNQ1 pot, KCC2 mod, KCNQ1 block, KCNK9 inh)
COc1ccc(OC)c(/C=N/c2c(-c3ccc(O)c(OC)c3)nc3ccccn23)c1	KCNK9 inh -14 | KCNK9 inh conf inactive | Kir2-1 spec inactive | KCNK9 uninduced inactive
Cc1sc2nc(CN3CCOCC3)nc(N3CCN(S(=O)(=O)c4ccccc4)CC3)c2c1C	none (no result: hERG rescue, KCNQ1 pot, KCC2 mod, KCNQ1 block, KCNK9 inh)
Cc1ccc([N+](=O)[O-])cc1NC(=O)CN(C(=O)c1ccccc1Cl)C1CCCCC1	KCNK9 inh -9.6 | KCNK9 inh conf 50% | Kir2-1 spec inactive | KCNK9 uninduced inactive
COc1ccccc1NC(=O)Cc1cccc2ccccc12	none (no result: KCC2 mod)
Cc1cc(C)c(C(=O)COC(=O)C2CCN(c3ccc(C(F)(F)F)cn3)CC2)cc1C	KCNQ1 block 7 (no result: KCC2 mod) | KCNK9 inh conf inactive | Kir2-1 spec inactive | KCNK9 uninduced inactive
O=C(Oc1ccccc1)c1ccccc1OS(=O)(=O)c1ccccc1	KCNK9 inh -9.48 | KCNK9 inh conf 44.0% | Kir2-1 spec inactive | KCNK9 uninduced 34.5%
Cc1cc(O)c(C(C)C)cc1NC(=O)Nc1cccc2ccccc12	none
COCc1nc2oc3ccccc3c(=O)c2cc1C(=O)OC	none (no result: KCC2 mod)
O=C(OCC(=O)N1CCc2ccccc21)c1c2c(nc3ccccc13)CCCC2	KCNK9 inh -13 | KCNK9 inh conf 53% | Kir2-1 spec inactive | KCNK9 uninduced inactive
COc1cc(C(=O)N2CCCN(C)CC2)cc(OC)c1C	none (no result: KCC2 mod)
N#Cc1ccc(-c2ccccc2)nc1SCC(=O)c1cccc(Cl)c1	KCNK9 inh -8.7 | KCNK9 inh conf 34% | Kir2-1 spec inactive | KCNK9 uninduced 46%
N#Cc1ccc(S(=O)(=O)N2CCC(C(=O)Nc3cccc(C(=O)NC4CC4)c3)CC2)cc1	none (no result: hERG rescue, KCNQ1 pot, KCC2 mod, KCNQ1 block, KCNK9 inh)
Cc1cccc(Nc2nc(N)nc(-c3oc4ccccc4c3C)n2)c1	KCNK9 inh -8.87 | KCNK9 inh conf 35.0% | Kir2-1 spec inactive | KCNK9 uninduced inactive
CC(Sc1ccccc1)C(=O)N/N=C/c1ccccc1 (stereo not drawn)	none (no result: KCC2 mod)
O=C(NCC1CCCO1)C(c1cccs1)N(Cc1ccccc1)C(=O)c1ccc(-c2ccccc2)[nH]1 (stereo not drawn)	none
CCOC(=O)/C(=N/Nc1ccccc1)N1CCCc2ccccc21	none
Cn1c(=O)c(C(=O)NCCCc2ccccc2)c(O)c2ccccc21	none (no result: KCC2 mod) | KCNK9 inh conf inactive | Kir2-1 spec inactive | KCNK9 uninduced 28%
CC(C)(C)NC(=O)C(c1cccs1)N(CC1CCCO1)C(=O)Cn1nnc(-c2cccs2)n1 (stereo not drawn)	none
COc1cccc(-n2c(SC)nnc2-c2c[nH]c3ccccc23)c1	none (no result: KCC2 mod)
O=C(c1cc(COc2c(F)cccc2F)on1)N1CCC(c2ccccc2Cl)C1 (stereo not drawn)	none (no result: KCC2 mod) | KCNK9 inh conf inactive | Kir2-1 spec 43.0% | KCNK9 uninduced inactive
Cc1ccc(Cn2c(C3CCCN3c3nc(C)cs3)nc3cc(C(F)(F)F)ccc32)cc1 (stereo not drawn)	KCNK9 inh -14.9 (no result: KCC2 mod) | KCNK9 inh conf 74.0% | Kir2-1 spec inactive | KCNK9 uninduced 56.0%
Cc1[nH]n(-c2ccccc2)c(=O)c1/C=N/NC(=O)c1ccc(O)cc1O	none (no result: KCC2 mod)
O=C(NC1CCCCC1)C(c1ccncc1)N(Cc1ccccc1)C(=O)c1ccc(-c2ccccc2)[nH]1 (stereo not drawn)	none
COc1cccc(S(=O)(=O)N2CCN(Cc3ccc4c(c3)OCO4)CC2)c1	none (no result: KCC2 mod) | KCNK9 inh conf inactive | Kir2-1 spec inactive | KCNK9 uninduced inactive
Cc1ccc(Nc2nc(N)nc(-c3oc4ccccc4c3C)n2)cc1	none
O=C(NCCNc1ccc([N+](=O)[O-])cc1C(F)(F)F)c1ccccc1F	none | KCNK9 inh conf inactive | Kir2-1 spec inactive | KCNK9 uninduced inactive
CN(C)C(CNc1ncnc2sc3c(c12)CCCCC3)c1ccco1 (stereo not drawn)	none | KCNK9 inh conf inactive | Kir2-1 spec inactive | KCNK9 uninduced inactive
Cc1ccc2c(c1)N(C(=O)NC1CCCCC1)C(C)(C)CC2C (stereo not drawn)	none (no result: KCC2 mod) | KCNK9 inh conf inactive | Kir2-1 spec inactive | KCNK9 uninduced inactive
O=C(NNc1ccccc1C(F)(F)F)c1sccc1Br	KCNK9 inh -8.68 | KCNK9 inh conf 44.0% | Kir2-1 spec inactive | KCNK9 uninduced inactive
Cn1c(=O)c2c(nc(CN3CCN(c4ccccc4F)CC3)n2CCCc2ccccc2)n(C)c1=O	none | KCNK9 inh conf inactive | Kir2-1 spec inactive | KCNK9 uninduced inactive
